The source made the active and inactive calls. No cut-off for these calls is given here.
What was measured:
[1] = biological target: T1, Glucagon-like peptide 1 receptor (Homo sapiens, UniProt P43220); test: Positive allosteric modulator activity at human GLP-1R expressed in PSC-HEK293 cells assessed as potentiation of GLP-1(7-36)NH2-induced cAMP accumulation incubated for 30 mins by HTRF cAMP assay relative to control; assay type: functional, cell-based
[2] = biological target: T2, Solute carrier organic anion transporter family member 1B1 (Homo sapiens, UniProt Q9Y6L6); test: Substrate activity at human OATP1B1 expressed in HEK293 cells assessed as increase in compound uptake at 1 uM LC-MS/MS analysis; assay type: ADME, cell-based; settings: hek293, 1 µM, TDE = time-dependent effect
T2 sequence (Q9Y6L6 whole entry): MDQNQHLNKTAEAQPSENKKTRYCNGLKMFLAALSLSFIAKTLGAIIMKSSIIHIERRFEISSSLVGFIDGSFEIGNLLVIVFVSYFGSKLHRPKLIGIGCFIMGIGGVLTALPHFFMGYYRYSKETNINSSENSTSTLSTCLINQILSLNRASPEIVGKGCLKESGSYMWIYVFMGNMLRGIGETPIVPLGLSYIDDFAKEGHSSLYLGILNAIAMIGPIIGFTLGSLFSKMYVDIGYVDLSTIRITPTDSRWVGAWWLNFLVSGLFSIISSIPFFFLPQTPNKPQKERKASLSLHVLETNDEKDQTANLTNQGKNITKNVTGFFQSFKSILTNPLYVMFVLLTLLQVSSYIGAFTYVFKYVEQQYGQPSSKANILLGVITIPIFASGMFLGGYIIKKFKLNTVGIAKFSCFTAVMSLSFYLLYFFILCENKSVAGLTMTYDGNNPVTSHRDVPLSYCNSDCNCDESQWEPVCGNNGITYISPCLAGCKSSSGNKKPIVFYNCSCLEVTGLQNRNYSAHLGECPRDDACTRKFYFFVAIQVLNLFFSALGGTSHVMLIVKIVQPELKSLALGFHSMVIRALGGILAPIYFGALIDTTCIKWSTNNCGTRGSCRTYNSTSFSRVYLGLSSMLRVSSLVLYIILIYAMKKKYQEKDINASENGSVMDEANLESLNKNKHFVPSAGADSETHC
Method in brief: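 HEK-TR cells overexpressing hOATP1B1 or hOATP1B3, run in parallel with control HEK-TR cells, seeded at 1 x 10⁵ cells/well one day before. Time-dependent uptake of 1 μM compound in HBSS at 37 °C, quadruplicates. Uptake stopped with ice-cold buffer, cells washed, lysed and quantified by LC-MS/MS. Uptake ratio calculated against the control cells.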

Mus musculus [3] = test: Suppression of blood glucose concentration in GLP-1R (-/-) C57Bl/6J mouse model at 30 mg/kg, po dosed 1 hrs before test and treated with 60 mg/kg, po OATP/MRP2 inhibitor rifampicin 2.5 hrs prior to oral glucose-tolerance test; assay type: functional, organism-based
Method in brief: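 GLP-1R-/- male mice aged 10 weeks, n=6, fasted overnight. Rifampicin 60 mg/kg p.o. 2.5 h before the oGTT, compound p.o. 1 h before, with or without GLP1(9-36)NH2 i.p. 15 min before. Glucose 2 g/kg orally. Tail-vein blood glucose by glucometer at 0, 15, 30, 60 and 90 min.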

Mus musculus [4] = test: Suppression of blood glucose concentration in GLP1(9-36)NH2-treated ob/ob C57Bl/6J mouse model of T2DM at 30 mg/kg, po dosed 1 hrs before test and treated with 60 mg/kg, po OATP/MRP2 inhibitor rifampicin 2.5 hrs prior to oral glucose-tolerance test; assay type: functional, organism-based
Method in brief: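 Male ob/ob mice aged 10–11 weeks, n=7, randomised on blood glucose and fasted overnight. Rifampicin 60 mg/kg p.o. 2.5 h before the oGTT, compound 30 mg/kg p.o. 1 h before, GLP1(9-36)NH2 i.p. 15 min before, each given as indicated. Glucose 2 g/kg orally. Tail-vein glucose by glucometer at 0, 15, 30, 60 and 90 min.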

[5] = biological target: T1, Glucagon-like peptide 1 receptor; test: Positive allosteric modulator activity at human GLP-1R expressed in PSC-HEK293 cells assessed as potentiation of GLP1(9-36)NH2-induced cAMP accumulation by measuring shift in EC50 of endogenous GLP1(9-36)NH2 at 3 uM incubated for 30 mins by HTRF cAMP assay relative to control; assay type: functional, cell-based
Method in brief: (§1)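 Thaw-and-use PSC-HEK293 cells stably expressing human GLP-1R, 2000 cells/well in HBSS/20 mM HEPES/0.1% BSA with 2 mM IBMX. Enhancer format: compound dose-response plus fixed EC20 GLP1(9-36)NH2. Shift format: GLP1(9-36)NH2 dose-response plus 10 or 3 μM compound. 30 min at room temperature. HTRF cAMP read after 1 h lysis (665/620 nm). EC50 from a 4-parameter logistic fit.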

Rattus norvegicus = species: Rattus norvegicus; test: Improvement in 10 nM GLP1(9-36)NH2-mediated glucose-stimulated insulin secretion in dispersed rat pancreatic islets at 10 uM incubated for 2 hrs by ELISA; assay type: functional
Method in brief: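 Dispersed islets from male Sprague Dawley rats (collagenase digestion, Histopaque purification, Accutase dispersal, cultured up to 4 days). Pre-incubated 1 h in Krebs-Ringer with 5.6 mM glucose, then 2 h at 37 °C with 15 mM glucose, ±10 nM GLP1(9-36)NH2, ±compound 10 µM, DMSO vehicle; insulin by HTRF ELISA as % of total, n-fold vs control; N≥9.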

[6] = Apparent permeability from apical and basolateral in human Caco2/TC7 cells at apical pH 6.5 with 0.5% BSA and basolateral pH 7.4 with 5% BSA at 20 uM incubated for 2 hrs by LC-MS/MS analysis; settings: caco2/tc7, pH 6.5 apical, pH 7.4 basolateral
[7] = Cmax in Wistar rat at 10 mg/kg, po administered as single dose treated 2 hrs after dosing with 40 mg/kg, po OATP/MRP2 inhibitor rifampicin and measured up to 24 hrs ESI-LC/MS-MS analysis; assay type: ADME, organism-based; set-up: dose 10 mg/kg, route oral; settings: in vivo
Method in brief: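 Male Wistar rats (n=3 per route) pretreated orally with rifampicin 40 mg/kg (0.6% methylcellulose, 0.5% Tween 80 in water) 2 h before compound, given 3 mg/kg i.v. in Glycoferol/Cremophor-water solution or 10 mg/kg p.o. wet-milled suspension. Plasma sampled up to 24 h; ESI-LC/MS-MS after acetonitrile precipitation (LOQ 1 ng/mL); noncompartmental analysis.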

[8] = biological target: T1, Glucagon-like peptide 1 receptor; test: Positive allosteric modulator activity at human GLP-1R expressed in PSC-HEK293 cells in presence of EC20 level of GLP1(9-36)NH2 incubated for 30 mins by HTRF cAMP assay relative to control; assay type: functional, cell-based; method in brief: as §1
[9] = Permeability from apical and basolateral in human Caco2/TC7 cells at pH 7.4 in presence of 0.5% BSA; assay type: ADME, cell-based; settings: caco2/tc7, pH 7.4

T1 sequence (P43220 whole entry): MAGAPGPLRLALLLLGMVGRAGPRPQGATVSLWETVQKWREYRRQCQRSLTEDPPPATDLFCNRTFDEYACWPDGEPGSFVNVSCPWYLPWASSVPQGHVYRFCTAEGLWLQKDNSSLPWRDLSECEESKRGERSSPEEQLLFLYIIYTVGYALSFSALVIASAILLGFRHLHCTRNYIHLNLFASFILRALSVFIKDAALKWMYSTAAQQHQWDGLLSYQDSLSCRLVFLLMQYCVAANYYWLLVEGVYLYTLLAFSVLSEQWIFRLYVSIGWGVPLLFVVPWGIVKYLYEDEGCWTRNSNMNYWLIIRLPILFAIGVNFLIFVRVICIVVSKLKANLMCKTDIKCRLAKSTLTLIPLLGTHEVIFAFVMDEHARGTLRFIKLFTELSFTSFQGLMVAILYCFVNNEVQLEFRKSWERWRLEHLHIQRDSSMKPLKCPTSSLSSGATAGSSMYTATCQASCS

| Activity [1] | Activity [2] | Ratio EC50 [5] | Papp [6] | Cmax [7] | Emax [8] | permeability [9] | Structure (SMILES) | Activity (Mus musculus [3]) | Activity (Mus musculus [4]) | Activity (Rattus norvegicus) |
| --- | --- | --- | --- | --- | --- | --- | --- | --- | --- | --- |
| inactive | Tde | 2220 | 32 ×10⁻⁷ cm/s | 1130 ng/mL | 100% | 0.18 ×10⁻⁷ cm/s | CC(C)(C)OC(=O)n1c2c(c3ccccc31)C[C@H]1C(=O)N3C[C@@H](CC(=O)O)C[C@H]3[C@@H]2N1C(=O)CC1CCC(F)(F)CC1 | inactive | Active | Active |
| inactive |  | 526 |  |  | 100% |  | CC(O)CCN1C[C@H]2c3c(c4ccccc4n3C(=O)OC(C)(C)C)C[C@@H](C1=O)N2C(=O)CC1CCC(F)(F)CC1 (stereo partly drawn) |  |  |  |

From ChEMBL document CHEMBL4354813, “Design, Synthesis, and Pharmacological Evaluation of Potent Positive Allosteric Modulators of the Glucagon-like Peptide-1 Receptor (GLP-1R)” (J Med Chem, 2020)
